The structures appear in SMILES notation.

The species entered for the first test is Cavia porcellus. Description: Negative logarithm of compound concentration that reduced an LTD4-induced contraction of guinea pig ileum by 50%. The test is classed as functional. A digest of the protocol: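 Ileum from male Hartley guinea pigs (200-400 g), with isometric tension recorded. Two, three or four antagonist concentrations were tested on a single ileum against a submaximal LTD4 contraction. The concentration giving 50% inhibition was extrapolated by linear regression and expressed as -log IC50.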
As usually defined, the IC50 is the concentration that inhibits the measured activity by half. A high value points to a need for much substance. With `CCCc1c(OCCCCCCCCCC(=O)O)ccc(C(C)=O)c1O`, half-maximal inhibition (IC50) was put at 0.794 µM. This counts as sub-micromolar.

In the case of `CCCc1c(OCCCCCCCCCc2nn[nH]n2)ccc(C(C)=O)c1O`, the half-inhibitory concentration (IC50) was 0.251 µM.

For the compound `CCCc1c(OCCCCCCCC(=O)O)ccc(C(C)=O)c1O`, the midpoint of inhibition, the IC50, lay at 0.794 µM.

As for `CCCc1c(OCCCCCCN2CCN(C)CC2)ccc(C(C)=O)c1O`, half-maximal inhibition (IC50) required 5.01 µM.

In turn, `CCCc1c(OCCCCCCCCc2nn[nH]n2)ccc(C(C)=O)c1O` gave an IC50 of 0.316 µM.

On to `CCCc1c(OCCCCCCN(C)C)ccc(C(C)=O)c1O`, for which half-maximal inhibition (IC50) required 6.31 µM.

In turn, `CCCc1c(OCCCCCCO)ccc(C(C)=O)c1O` showed an IC50 of 3.98 µM.

`CCCc1c(OCCCCCCCCCCc2nn[nH]n2)ccc(C(C)=O)c1O` gave a concentration for half-maximal inhibition (IC50) of 3.16 µM. The IC50 values of the last two compounds are within 1.5-fold of each other.

Compound `CCCc1c(OCCCCCCN2CCOCC2)ccc(C(C)=O)c1O` had a concentration for half-maximal inhibition (IC50) of 3.16 µM.

In another test the test system is Cavia porcellus. Description: Bronchospastic activity to prevent increase in total pulmonary impedance (TPI) in guinea pig when administered intravenously. The test is classed as functional. The gist of the method: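 Anesthetized male Hartley guinea pigs (200-400 g), body temperature kept normal on an isothermal pad. Total pulmonary impedance was recorded with pressure transducers. LTD4 was given iv as randomized doses to build dose-response curves. The antagonist was given intravenously.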
For the compound `CCCc1c(OCCCCCc2nn[nH]n2)ccc(C(C)=O)c1O`, the Increase worked out at 25.6%.

Regarding `CCCc1c(OCCCCc2nnn[nH]2)ccc(C(C)=O)c1O` [TOMELUKAST], the Increase was 2.2%.

As to `CCCc1c(OCCCCCCc2nn[nH]n2)ccc(C(C)=O)c1O`, the Increase is 27.1%.

Another test is filed under the species Cavia porcellus. Description: Percent inhibition LTD4-induced contraction of guinea pig ileum at 1 uM of concentration. The test is classed as functional. A digest of the protocol:
(§1)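 Percent reduction of LTD4-induced contraction of isolated ileum from male Hartley guinea pigs (200-400 g). The antagonist was tested at the single concentration stated, and contraction was measured isometrically as grams of force.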
A word on the Inhibition: it is how much of the control response was suppressed. `CCCc1c(OCCCc2nnn[nH]2)ccc(C(C)=O)c1O`: the Inhibition was determined as 15%.

Another test is filed under the species Cavia porcellus. Description: Percent inhibition LTD4-induced contraction of guinea pig ileum at 30 uM of concentration. The test is classed as functional. A digest of the protocol:
as §1
In the case of `CCCc1c(OCCCC(=O)O)ccc(C(C)=O)c1O`, the Inhibition is listed as 43%.

The compound `CCCc1c(OCc2nn[nH]n2)ccc(C(C)=O)c1O` registered an Inhibition of 28%.

`CCCc1c(OCC(=O)O)ccc(C(C)=O)c1O` displayed an Inhibition of 8%.

The compound `CCCc1c(OCCC(=O)O)ccc(C(C)=O)c1O` displayed an Inhibition of 23%.

For the next test, the species on record is Cavia porcellus. Description: Percent inhibition LTD4-induced contraction of guinea pig ileum at 10 uM of concentration. The test is classed as functional. The gist of the method: as §1
For `CCCc1c(OCCCCCC(=O)O)ccc(O)c1C(C)=O`, the Inhibition is recorded as 0%.

The species named for another test is Cavia porcellus. Description: Percent inhibition LTD4-induced contraction of guinea pig ileum at 3 uM of concentration. The test is classed as functional. The gist of the method: as §1
Regarding `CCCc1cc(C(C)=O)ccc1OCCCCCC(=O)O`, the Inhibition was 0%.

On to `CCCc1c(OCCCCCCCCCCC(=O)O)ccc(C(C)=O)c1O`, for which the Inhibition is reported as 79%.

Take `C=CCc1c(OCCCCCC(=O)O)ccc(C(C)=O)c1O`: the Inhibition came out at 29%.

Take `CCCc1c(OCCCCCC#N)ccc(C(C)=O)c1O`: the Inhibition is on record as 0%.

Compound `CCCc1c(OCCCCCC(=O)O)ccc(C(=O)OC)c1O` had an Inhibition of 21%.

`CC(=O)c1ccc(OCCCCCC(=O)O)cc1O` came in with an Inhibition of 11%.

`CCCc1c(OCCCCCCCCCCCCc2nn[nH]n2)ccc(C(C)=O)c1O` displayed an Inhibition of 47%.

In the next test the test system is cysteinyl leukotriene receptor (Cavia porcellus). Description: Inhibition of LTD4-induced contraction of guinea pig ileum.
Usually pKB stands for the negative decadic logarithm of the KB, by convention in mol/L. A lower pKB goes with a large KB. Regarding `CCCc1c(OCCCCCC(=O)O)ccc(C(=O)CC)c1O`, the pKB was 6.1.

`CCCc1c(OCCCCC(=O)O)ccc(C(C)=O)c1O`: the negative-log KB (pKB) amounted to 5.8.

In turn, `CCCc1c(OCCCCCCCc2nn[nH]n2)ccc(C(C)=O)c1O` registered a negative-log KB (pKB) of 7.

In turn, `CCCc1c(OCCCCCc2nn[nH]n2)ccc(C(C)=O)c1O` yielded a negative-log KB (pKB) of 6.6.

`CCCc1c(OCCCCCCCCC(=O)O)ccc(C(C)=O)c1O` came in with a pKB of 5.8.

In turn, `CCCc1c(OCCCCCC(=O)O)ccc(C(C)=O)c1O` displayed a pKB of 6.

Turning to `CCCc1c(OCCCCCCC(=O)O)ccc(C(C)=O)c1O`, the negative logarithm of the KB (pKB) turned out to be 5.7.

In turn, `CCCc1c(OCCCCCCc2nn[nH]n2)ccc(C(C)=O)c1O` returned a pKB of 7.1.
